Source: ChEMBL document CHEMBL4368911, “Metal-Binding Pharmacophore Library Yields the Discovery of a Glyoxalase 1 Inhibitor” (J Med Chem, 2019)
pIC50, pKi: −log10 of the molar value. Calls of active or inactive are those of the source. The calls are words filed in the database; no cut-off is given here.

Experiments:
Lactoylglutathione lyase [1] = biological target: T1, Lactoylglutathione lyase (Homo sapiens, UniProt Q04760); test: Inhibition recombinant human N-terminal 6His-tagged GLO1 (2 to 184 residues) expressed in Escherichia coli using MG as substrate preincubated for 15 to 20 mins followed by substrate addition and measured every 1 min for 8 mins
How it was run: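 Recombinant human GLO1, 40 ng per well, preincubated 15–20 min with inhibitor in 100 mM sodium phosphate pH 7.0. Substrate was GSH + MG hemithioacetal, premixed 20 min at room temperature; DMSO ≤5% final. Absorbance at 240 nm read every 1 min for 8 min. Rates compared with no-inhibitor controls after background subtraction. Chugai-1 as reference.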
Target sequence in this assay (Q04760 whole entry, the tested form may be a part): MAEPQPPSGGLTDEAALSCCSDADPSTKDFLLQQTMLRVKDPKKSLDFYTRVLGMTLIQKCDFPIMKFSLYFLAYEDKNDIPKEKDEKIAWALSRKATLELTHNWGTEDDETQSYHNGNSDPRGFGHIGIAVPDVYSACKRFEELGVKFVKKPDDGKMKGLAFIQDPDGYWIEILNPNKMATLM

[2] = Toxicity in FVB/NJ mouse up to 100 mg/kg, ip; type: organism-based; details: in vivo
How it was run: (§1)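 Toxicity in mice judged by observation after i.p. dosing.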

Mus musculus [3] = test: Antidepressant-like activity in FVB/NJ mouse assessed as reduction in immobility at 12.5 mg/kg, ip measured after 120 mins by forced swim test; type: functional, organism-based
How it was run: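 Mice 108–148 days old, 12 h light–dark cycle, tested in the light phase. Each mouse got vehicle (8% DMSO, 18% Tween, […]) on one day and drug on the other, i.p., counterbalanced, about 3 weeks apart. FST run 2 h post-injection: 6 min in a bucket filled 48 cm with 23–25 water. Immobility time analysed by ANOVA with sex and test order as factors.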

[4] = Drug uptake in FVB/NJ mouse brain at 12.5 mg/kg, ip measured after 30 mins post dose by LC-MS/MS analysis; type: ADME, organism-based; details: read-out: Drug uptake
How it was run: (§2)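 Single i.p. dose, then brain sampled at 30, 60, 120 or 240 min, n = 3 per time point. Mice anesthetized with isoflurane and perfused with PBS through the left ventricle. Brains minced, extracted with acetonitrile, bead-homogenized, centrifuged and filtered. LC-MS/MS against an 11-point calibration (5–5000 ng/mL) spiked into blank brain. Median reported as ng/mg wet brain.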

[5] = Drug uptake in FVB/NJ mouse brain at 12.5 mg/kg, ip measured after 60 mins post dose by LC-MS/MS analysis; type: ADME, organism-based; details: read-out: Drug uptake; how it was run: as §2
[6] = Drug uptake in FVB/NJ mouse brain at 12.5 mg/kg, ip measured after 120 mins post dose by LC-MS/MS analysis; type: ADME, organism-based; details: read-out: Drug uptake; how it was run: as §2
[7] = Drug uptake in FVB/NJ mouse brain at 12.5 mg/kg, ip measured after 240 mins post dose by LC-MS/MS analysis; type: ADME, organism-based; details: read-out: Drug uptake; how it was run: as §2
[8] = Drug uptake in FVB/NJ mouse brain at 25 mg/kg, ip measured after 30 mins post dose by LC-MS/MS analysis; type: ADME, organism-based; details: read-out: Drug uptake; how it was run: as §2
[9] = Drug uptake in FVB/NJ mouse brain at 25 mg/kg, ip measured after 60 mins post dose by LC-MS/MS analysis; type: ADME, organism-based; details: read-out: Drug uptake; how it was run: as §2
[10] = Drug uptake in FVB/NJ mouse brain at 25 mg/kg, ip measured after 120 mins post dose by LC-MS/MS analysis; type: ADME, organism-based; details: read-out: Drug uptake; how it was run: as §2
[11] = Drug uptake in FVB/NJ mouse brain at 25 mg/kg, ip measured after 240 mins post dose by LC-MS/MS analysis; type: ADME, organism-based; details: read-out: Drug uptake; how it was run: as §2
Mus musculus [12] = test: In-vivo inhibition of GLO1 in FVB/NJ mouse assessed as increase in methylglyoxal accumulation at 12.5 mg/kg, ip measured at 30 mins post dose by LC-MS/MS analysis relative to control; type: functional
How it was run: (§3)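 Brain MG measured 30–240 min after i.p. dosing and compared with vehicle-treated mice. Brains taken after PBS perfusion under isoflurane, then acetonitrile extraction, homogenization, centrifugation and filtration. LC-MS/MS quantified against an 11-point calibration (5–5000 ng/mL) in blank brain matrix. Expressed per mg brain tissue.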

Mus musculus [13] = test: In-vivo inhibition of GLO1 in FVB/NJ mouse assessed as increase in methylglyoxal accumulation at 12.5 mg/kg, ip measured at 240 mins post dose by LC-MS/MS analysis relative to control; type: functional; details: in the assay text read “25 mg/kg” for “12.5 mg/kg”; how it was run: as §3
Lactoylglutathione lyase [14] = biological target: T1, Lactoylglutathione lyase; test: Inhibition of human GLO1
Target sequence in this assay (Q04760 whole entry, the tested form may be a part): as above

Lactoylglutathione lyase [15] = biological target: T1, Lactoylglutathione lyase; test: Inhibition recombinant human N-terminal 6His-tagged GLO1 (2 to 184 residues) expressed in Escherichia coli at 50 uM using MG as substrate preincubated for 15 to 20 mins followed by substrate addition and measured every 1 min for 8 mins
Target sequence in this assay (Q04760 2-184 limits assumed): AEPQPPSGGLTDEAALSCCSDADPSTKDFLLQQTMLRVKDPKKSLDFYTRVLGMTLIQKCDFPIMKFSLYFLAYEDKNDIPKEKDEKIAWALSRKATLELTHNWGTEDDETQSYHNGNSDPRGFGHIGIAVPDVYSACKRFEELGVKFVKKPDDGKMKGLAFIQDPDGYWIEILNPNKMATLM

[16] = Toxicity in FVB/NJ mouse at =>50 mg/kg, ip; type: organism-based; details: in vivo; how it was run: as §1

Row | SMILES | pIC50 (Lactoylglutathione lyase [1]) | other results
1 | CS(=O)(=O)Nc1ccc(-c2ccc(F)c(F)c2)c2cccnc12 | 4.86 | –
2 | CC(C)(C)c1ccc(S(=O)(=O)Nc2cccc3cccnc23)cc1 | 5.38 | –
3 | COc1cc(CCc2cc(NS(=O)(=O)c3ccccn3)c3ncccc3c2)cc(OC)c1 | 6.33 to 6.34 | Activity [2]: Non-Toxic; Activity (Mus musculus [3]): Active; concentration at 0.5 h [4]: 2100 ng/g; concentration at 1 h [5]: 14400 ng/g; concentration at 2 h [6]: 6000 ng/g; concentration at 4 h [7]: 2200 ng/g; concentration at 0.5 h [8]: 400 ng/g; concentration at 1 h [9]: 6700 ng/g; concentration at 2 h [10]: 18900 ng/g; concentration at 4 h [11]: 8300 ng/g; fold change (FC) (Mus musculus [12]): 11; fold change (FC) (Mus musculus [13]): 13
4 | CS(=O)(=O)Nc1cccc2ccncc12 | < 3.70 | –
5 | COC(=O)c1c(C)cc(Oc2cc(C)cc(O)c2O)cc1O | – | pKi (Lactoylglutathione lyase [14]): 6.64
6 | O=S(=O)(Nc1ccc(-c2ccc(F)cc2)c2cccnc12)c1ccccn1 | 6.14 | –
7 | O=S(=O)(Nc1ccc(-c2ccccc2)c2cccnc12)c1ccccn1 | 6.30 | –
8 | CS(=O)(=O)Nc1cccc2cccnc12 | 4.73 | inhibition (Lactoylglutathione lyase [15]): > 50%
9 | N#Cc1ccccc1S(=O)(=O)Nc1cccc2cccnc12 | < 4.70 | –
10 | O=C1Cc2cc(S(=O)(=O)Nc3cccc4cccnc34)ccc2N1 | 5.18 | –
11 | O=S(=O)(Nc1ccc(-c2cccc(Cl)c2)c2cccnc12)c1ccccn1 | 6.43 | –
12 | COc1cccc(S(=O)(=O)Nc2cccc3cccnc23)c1 | 5.16 | –
13 | O=S(=O)(Nc1cccc2cccnc12)C1CC1 | < 4.70 | –
14 | CS(=O)(=O)Nc1ccc(-c2ccc3c(c2)OCO3)c2cccnc12 | 4.95 | –
15 | O=S(=O)(Nc1cccc2cccnc12)c1ccc2c(c1)OCO2 | 5.21 | –
16 | CS(=O)(=O)Nc1cccc2ncccc12 | < 3.70 | –
17 | Cc1ccc2cccc(NS(=O)(=O)c3ccccc3)c2n1 | 4.84 | –
18 | CS(=O)(=O)Nc1ccc(-c2cncnc2)c2cccnc12 | < 4.70 | –
19 | N#Cc1cccc(S(=O)(=O)Nc2cccc3cccnc23)c1 | 5.14 | –
20 | Cn1cc(S(=O)(=O)Nc2cccc3cccnc23)cn1 | < 4.70 | –

Row | SMILES | pIC50 (Lactoylglutathione lyase [1]) | other results
21 | O=S(=O)(Nc1ccc(-c2ccc(Cl)cc2)c2cccnc12)c1ccccn1 | 6.32 | Activity [16]: Toxic
22 | O=S(=O)(Nc1cccc2cccnc12)c1ccccn1 | 5.89 | –
23 | O=S(=O)(Nc1cc(CCc2ccccc2)cc2cccnc12)c1ccccn1 | 5.92 | –
24 | O=S(=O)(CCc1ccccc1)Nc1cccc2cccnc12 | 5.06 | –
25 | CCCCS(=O)(=O)Nc1cccc2cccnc12 | < 4.70 | –
26 | O=S(=O)(Nc1cccc2cccnc12)c1ccc2ncsc2c1 | 5.41 | –
27 | Cn1cnc(S(=O)(=O)Nc2cccc3cccnc23)c1 | 5.26 | –
28 | CS(=O)(=O)Nc1ccc(-c2cccs2)c2cccnc12 | 4.81 | –
29 | CC(=O)Nc1cccc2cccnc12 | < 3.70 | –
30 | CC(C)S(=O)(=O)Nc1cccc2cccnc12 | < 4.70 | –
31 | O=S(=O)(CCCc1ccccc1)Nc1cccc2cccnc12 | 5.34 | –
32 | CS(=O)(=O)Nc1ccc(-c2ccco2)c2cccnc12 | 4.92 | –
33 | O=S(=O)(Nc1cccc2cccnc12)c1ccc2ccccc2c1 | 5.44 | –
34 | O=S(=O)(Nc1ccc(CCc2ccccc2)c2cccnc12)c1ccccn1 | 6.10 | –
35 | COc1ccc(-c2ccc(NS(=O)(=O)c3ccccn3)c3ncccc23)cc1 | 6.19 | –
36 | CS(=O)(=O)Nc1ccc(-c2ccc(Cl)cc2)c2cccnc12 | 5.21 | –
37 | O=S(=O)(Nc1cccc2cccnc12)c1cccnc1 | 4.95 | –
38 | O=S(=O)(Nc1cccc2cccnc12)c1ccc(F)cc1 | 5.12 | –
39 | O=S(=O)(Nc1ccc(-c2ccc(Cl)c(Cl)c2)c2cccnc12)c1ccccn1 | 6.27 | –
40 | CS(=O)(=O)Nc1ccc(N2CCCCC2)c2cccnc12 | < 4.00 | –

Row | SMILES | pIC50 (Lactoylglutathione lyase [1]) | other results
41 | O=S(=O)(Nc1cc(CCc2ccc(F)cc2)cc2cccnc12)c1ccccn1 | 5.88 | –
42 | COc1ccccc1S(=O)(=O)Nc1cccc2cccnc12 | < 4.70 | –
43 | CS(=O)(=O)Nc1ccc(-c2ccncc2)c2cccnc12 | < 4.70 | –
44 | O=S(=O)(Nc1cccc2cccnc12)c1ccccc1 | 5.07 | –
45 | O=S(=O)(Nc1cccc2cccnc12)c1cccs1 | 5.31 | –
46 | N#Cc1ccc(S(=O)(=O)Nc2cccc3cccnc23)cc1 | 5.18 | –
47 | O=S(=O)(Cc1ccccc1)Nc1cccc2cccnc12 | 5.12 | –
48 | COc1ccc(S(=O)(=O)Nc2cccc3cccnc23)cc1 | 5.15 | –
49 | O=S(=O)(Nc1ccc(CCc2ccc(F)cc2)c2cccnc12)c1ccccn1 | 6.10 | –
50 | COc1cccc(-c2ccc(NS(=O)(=O)c3ccccn3)c3ncccc23)c1 | 5.98 | –
51 | CS(=O)(=O)Nc1ccc(N2CCOCC2)c2cccnc12 | < 4.00 | –
52 | CSc1nc2ccc(S(=O)(=O)Nc3cccc4cccnc34)cc2s1 | 5.41 | –
53 | CS(=O)(=O)Oc1cccc2cccnc12 | < 3.70 | –
54 | COc1cc(OC)cc(-c2ccc(NS(=O)(=O)c3ccccn3)c3ncccc23)c1 | 5.92 | –
55 | Cc1ccc2cccc(NS(C)(=O)=O)c2n1 | 4.37 | –
56 | COc1ccc(-c2ccc(NS(=O)(=O)c3ccccn3)c3ncccc23)cc1Cl | 6.23 | –
57 | CS(=O)(=O)Nc1ccc(-c2ccccc2)c2cccnc12 | 4.94 | –
58 | O=S(=O)(Nc1cccc2cccnc12)c1ccc(F)c(F)c1 | 5.24 | –
59 | O=S(=O)(Nc1cccc2cccnc12)C1CCCCC1 | < 4.70 | –
60 | CNS(=O)(=O)c1cccc2cccnc12 | < 3.70 | –
